Measured values reported in ChEMBL document CHEMBL3425449, “Identification of MK-8133: An orexin-2 selective receptor antagonist with favorable development properties” (Bioorg Med Chem Lett, 2015).
≈ marks a conversion by molar mass, not a printed value.

Legend:
[1] = biological target: T1, Orexin/Hypocretin receptor type 1 (Homo sapiens, UniProt O43613); assay: Displacement of [3H]-(S)-N-(biphenyl-2-yl)-1-(2-(1-methyl-1H-benzo[d]imidazol-2-ylthio)acetyl)pyrrolidine-2-carboxamide from human OX1R expressed in CHOK1 cells by radioligand binding assay; type: cell-based, CHO-K1
T1 sequence (O43613 whole entry): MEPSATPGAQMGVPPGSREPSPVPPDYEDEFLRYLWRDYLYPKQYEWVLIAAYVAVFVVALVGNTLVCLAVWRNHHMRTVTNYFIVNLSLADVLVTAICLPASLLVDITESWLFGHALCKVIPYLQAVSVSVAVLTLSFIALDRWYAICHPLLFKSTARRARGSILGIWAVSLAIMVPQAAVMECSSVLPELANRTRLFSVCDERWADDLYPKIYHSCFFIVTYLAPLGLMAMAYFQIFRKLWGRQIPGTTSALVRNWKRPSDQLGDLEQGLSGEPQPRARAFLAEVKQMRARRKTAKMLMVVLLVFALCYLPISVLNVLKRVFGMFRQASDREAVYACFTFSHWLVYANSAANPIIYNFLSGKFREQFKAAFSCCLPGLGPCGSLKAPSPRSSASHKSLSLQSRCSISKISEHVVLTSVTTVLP
In short: (§1)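 Radioligand competition binding on membranes from CHO-K1 cells overexpressing the human orexin receptor.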

CHO-K1 = assay: Selectivity index, ratio of IC50 for human OX1R expressed in CHOK1 cells to IC50 for human OX2R expressed in CHOK1 cells by FLIPR assay; type: cell-based
In short: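 Ratio of OX1R FLIPR IC50 to OX2R FLIPR IC50. Both come from Ca2+-flux assays on human orexin receptors expressed in CHO-K1 cells, each averaged over n ≥ 2 experiments.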

Orexin receptor type 2 [2] = biological target: T2, Orexin receptor type 2 (Homo sapiens, UniProt O43614); assay: Displacement of [3H]-(S)-N-(2-(1H-pyrrol-1-yl)phenyl)-1-(2-(1-methyl-1H-benzo[d]imidazol-2-ylthio)acetyl)pyrrolidine-2-carboxamide from human OX2R expressed in CHOK1 cells by radioligand binding assay; type: cell-based, CHO-K1; in short: as §1
T2 sequence (O43614 whole entry): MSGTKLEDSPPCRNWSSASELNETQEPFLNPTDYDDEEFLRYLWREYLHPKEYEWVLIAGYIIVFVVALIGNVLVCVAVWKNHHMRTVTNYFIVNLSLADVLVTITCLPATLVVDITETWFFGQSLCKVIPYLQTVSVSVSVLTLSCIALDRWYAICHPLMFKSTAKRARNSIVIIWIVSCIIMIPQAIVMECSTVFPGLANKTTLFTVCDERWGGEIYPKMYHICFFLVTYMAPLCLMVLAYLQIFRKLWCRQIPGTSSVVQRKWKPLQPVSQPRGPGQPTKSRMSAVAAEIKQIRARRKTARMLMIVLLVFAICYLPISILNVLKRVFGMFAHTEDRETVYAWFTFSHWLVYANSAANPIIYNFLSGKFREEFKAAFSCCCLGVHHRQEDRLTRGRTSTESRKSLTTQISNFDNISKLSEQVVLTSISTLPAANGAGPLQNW

[3] = biological target: T1, Orexin/Hypocretin receptor type 1; assay: Antagonist activity against human OX1R expressed in CHOK1 cells assessed as inhibition of orexin A-induced […] Ca2+ mobilization by FLIPR assay; type: functional, cell-based, CHO-K1
In short: (§2)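 Cell-based FLIPR assay measuring Ca2+ flux as the functional read-out of orexin receptor antagonism. Target is the human orexin receptor expressed in CHO-K1 cells.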

Orexin receptor type 2 [4] = biological target: T2, Orexin receptor type 2; assay: Antagonist activity against human OX2R expressed in CHOK1 cells assessed as inhibition of orexin A-induced […] Ca2+ mobilization by FLIPR assay; type: functional, cell-based, CHO-K1; in short: as §2
Plasma [5] = assay: Stability in rat plasma; type: ADME, cell-free
[6] = Lipophilicity, log D of the compound by HPLC method; type: physicochemical
[7] = Solubility of the compound at pH 7; type: physicochemical; conditions: buffer
Plasma [8] = assay: Stability in human plasma; type: ADME, cell-free
[9] = Intrinsic clearance in human microsomes; type: ADME, Microsome
[10] = Half life in dog at 10 mg/kg, po or 2 mg/kg, iv; type: ADME, organism-based, Canis lupus familiaris; conditions: in vivo
In short: (§3)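 Dog pharmacokinetics determined after intravenous and oral administration.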

[11] = Oral bioavailability in Wistar Han rat at 10 mg/kg; type: ADME, organism-based; conditions: in vivo
In short: (§4)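 Pharmacokinetics in Wistar Han rats (n = 2) after intravenous and oral dosing. Oral dose was 10 mg/kg in PEG400:Tween80/water 40:10:50. IV dose was 2 mg/kg in DMSO/PEG400/water 20:60:20.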

[12] = Volume of distribution at steady state in Wistar Han rat at 10 mg/kg, po or 2 mg/kg, iv; type: ADME, organism-based; conditions: in vivo, read-out: Vdss; in short: as §4
[13] = Half life in Wistar Han rat at 10 mg/kg, po or 2 mg/kg, iv; type: ADME, organism-based; conditions: in vivo; in short: as §4
[14] = Volume of distribution at steady state in dog at 10 mg/kg, po or 2 mg/kg, iv; type: ADME, organism-based, Canis lupus familiaris; conditions: in vivo, read-out: Vdss; in short: as §3
[15] = Oral bioavailability in dog at 10 mg/kg; type: ADME, organism-based, Canis lupus familiaris; conditions: in vivo; in short: as §3
[16] = Clearance in Wistar Han rat at 10 mg/kg, po or 2 mg/kg, iv; type: ADME, organism-based; conditions: in vivo; in short: as §4
[17] = Clearance in dog at 10 mg/kg, po or 2 mg/kg, iv; type: ADME, organism-based, Canis lupus familiaris; conditions: in vivo; in short: as §3

| Ki [1] | Ki (Orexin receptor type 2 [2]) | IC50 [3] | IC50 (Orexin receptor type 2 [4]) | SMILES | Ratio IC50 (CHO-K1) | other results |
| --- | --- | --- | --- | --- | --- | --- |
| 140 nM | 1.3 nM | – | – | COc1ccnc(O[C@@H]2CC[C@@H](C)N(C(=O)c3ccccc3-n3nccn3)C2)c1 | 49 | – |
| 470 nM | 6.5 nM | > 10000 nM | 95 nM | C[C@@H]1CC[C@@H](Oc2cc(C(=O)N(C)C)ccn2)CN1C(=O)c1ccccc1-n1nccn1 | > 105 | – |
| – | – | 10000 nM | 21 nM | COC(=O)c1ccccc1C(=O)N1C[C@H](Oc2cc(C#N)ccn2)CC[C@H]1C | > 490 | Stability (Plasma [5]): Unstable; logD ([6]; read-out: logD): 2.9; solubility ([7]; read-out: solubility): 151 µM (≈ 57.3 µg/mL); Stability (Plasma [8]): Unstable; CLint scaled [9]: < 16 mL/min/kg |
| 59 nM | 0.4 nM | – | 7.2 nM | C[C@@H]1CC[C@@H](Oc2cc(I)ccn2)CN1C(=O)c1ccccc1-n1nccn1 | 57 | – |
| 130 nM | 1.8 nM | 380 nM | 10 nM | C[C@@H]1CC[C@@H](Oc2cc(Br)ccn2)CN1C(=O)c1ccccc1-n1nccn1 | 37 | – |
| 310 nM | 3.9 nM | 1800 nM | 22 nM | COC(=O)c1ccnc(O[C@@H]2CC[C@@H](C)N(C(=O)c3ccccc3-n3nccn3)C2)c1 | 82 | – |
| 1400 nM | 4.5 nM | 1500 nM | 130 nM | C[C@@H]1CC[C@@H](Oc2cc(N(C)C)ccn2)CN1C(=O)c1ccccc1-n1nccn1 | 12 | – |
| – | – | 8400 nM | 25 nM | Cc1nc(-c2ccccc2C(=O)N2C[C@H](Oc3cc(C#N)ccn3)CC[C@H]2C)no1 | 361 | half-life [10]: 1.5 h; logD ([6]; read-out: logD): 3; bioavailability [11]: 26%; Vd [12]: 1.3 L/kg; solubility ([7]; read-out: solubility): 162 µM (≈ 65.4 µg/mL); half-life [13]: 1.3 h; Vd [14]: 0.54 L/kg; bioavailability [15]: 54%; clearance [16]: 30 mL/min/kg; clearance [17]: 4.6 mL/min/kg; CLint scaled [9]: 23 mL/min/kg |
| 4760 nM | 621 nM | – | – | Cc1cccnc1O[C@@H]1CC[C@@H](C)N(C(=O)c2ccccc2-n2nccn2)C1 | – | – |
| 350 nM | 0.9 nM | 510 nM | 16 nM | C[C@@H]1CC[C@@H](Oc2cc(S(C)(=O)=O)ccn2)CN1C(=O)c1ccccc1-n1nccn1 | 33 | – |
| 37 nM | 2.6 nM | 142 nM | 9 nM | Cc1ccc(O[C@@H]2CC[C@@H](C)N(C(=O)c3ccccc3-n3nccn3)C2)nc1 | 16 | – |
| 57 nM | 0.6 nM | 310 nM | 11 nM | CCc1ccnc(O[C@@H]2CC[C@@H](C)N(C(=O)c3ccccc3-n3nccn3)C2)c1 | 28 | – |
| 49 nM | 0.6 nM | 240 nM | 10 nM | C#Cc1ccnc(O[C@@H]2CC[C@@H](C)N(C(=O)c3ccccc3-n3nccn3)C2)c1 | 23 | – |
| 166 nM | 2.6 nM | 788 nM | – | Cc1ccnc(O[C@@H]2CC[C@@H](C)N(C(=O)c3ccccc3-n3nccn3)C2)c1 | 49 | – |
| 430 nM | 3.9 nM | – | – | C[C@@H]1CC[C@@H](Oc2cc(F)ccn2)CN1C(=O)c1ccccc1-n1nccn1 | 68 | – |
| 120 nM | 1.4 nM | – | 11 nM | C[C@@H]1CC[C@@H](Oc2cc(Cl)ccn2)CN1C(=O)c1ccccc1-n1nccn1 | 51 | – |
| – | – | > 10000 nM | 37 nM | C[C@@H]1CC[C@@H](Oc2cc(C#N)ccn2)CN1C(=O)c1ccccc1OC(F)F | > 314 | logD [6]: ND(Insoluble); solubility [7]: Insoluble; CLint scaled [9]: 43 mL/min/kg |
| 360 nM | 3.8 nM | 2400 nM | 45 nM | C[C@@H]1CC[C@@H](Oc2cc(-c3ccccc3)ccn2)CN1C(=O)c1ccccc1-n1nccn1 | 54 | – |
| 14000 nM | 2400 nM | – | – | C[C@@H]1CC[C@@H](Oc2ccccn2)CN1C(=O)c1ccccc1-n1nccn1 | – | – |
| 12 nM | 7.6 nM | 745 nM | 33 nM | Cc1cccc(O[C@@H]2CC[C@@H](C)N(C(=O)c3ccccc3-n3nccn3)C2)n1 | 23 | – |
| – | – | > 10000 nM | 32 nM | C[C@@H]1CC[C@@H](Oc2cc(C#N)ccn2)CN1C(=O)c1ccccc1CC(F)(F)F | > 312 | logD ([6]; read-out: logD): 3.6; solubility ([7]; read-out: solubility): 95 µM (≈ 38.3 µg/mL); CLint scaled [9]: 132 mL/min/kg |
| 39 nM | 0.2 nM | 110 nM | 6.7 nM | CSc1ccnc(O[C@@H]2CC[C@@H](C)N(C(=O)c3ccccc3-n3nccn3)C2)c1 | 16 | – |
| 830 nM | – | 3800 nM | 13 nM | C[C@@H]1CC[C@@H](Oc2cc(C#N)ccn2)CN1C(=O)c1ccccc1-n1nccn1 | 293 | half-life [10]: 1.1 h; logD ([6]; read-out: logD): 3; bioavailability [11]: 17%; Vd [12]: 1.7 L/kg; solubility ([7]; read-out: solubility): 148 µM (≈ 57.5 µg/mL); half-life [13]: 1.7 h; Vd [14]: 1.5 L/kg; bioavailability [15]: 13%; clearance [16]: 18 mL/min/kg; clearance [17]: 27 mL/min/kg; CLint scaled [9]: 16 mL/min/kg |
| – | – | 7100 nM | 21 nM | CCOC(=O)c1ccccc1C(=O)N1C[C@H](Oc2cc(C#N)ccn2)CC[C@H]1C | 349 | logD ([6]; read-out: logD): 3.2; solubility ([7]; read-out: solubility): 121 µM (≈ 47.6 µg/mL); CLint scaled [9]: 37 mL/min/kg |
| – | – | 3300 nM | 38 nM | CC(C)OC(=O)c1ccccc1C(=O)N1C[C@H](Oc2cc(C#N)ccn2)CC[C@H]1C | 87 | logD ([6]; read-out: logD): 3.6; solubility ([7]; read-out: solubility): 115 µM (≈ 46.9 µg/mL) |
| 64 nM | 0.2 nM | 370 nM | – | C[C@@H]1CC[C@@H](Oc2cc(C(F)(F)F)ccn2)CN1C(=O)c1ccccc1-n1nccn1 | 21 | – |
